TAAR1 ag = human TAAR1 agonism. CHO RD-HGA16 TAAR1, Fluo-8 calcium fluorescence; vehicle wells 0%, saturating PEA agonist 100%. AID 624467. activation, % at 3 µM. Q96RJ0. actives 0.99% (n = 360,000);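 active = activation above the mean activation of all test compounds in the run plus 3 SD, cut at about 38% in these data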
Target sequence (Q96RJ0 whole entry, looked up): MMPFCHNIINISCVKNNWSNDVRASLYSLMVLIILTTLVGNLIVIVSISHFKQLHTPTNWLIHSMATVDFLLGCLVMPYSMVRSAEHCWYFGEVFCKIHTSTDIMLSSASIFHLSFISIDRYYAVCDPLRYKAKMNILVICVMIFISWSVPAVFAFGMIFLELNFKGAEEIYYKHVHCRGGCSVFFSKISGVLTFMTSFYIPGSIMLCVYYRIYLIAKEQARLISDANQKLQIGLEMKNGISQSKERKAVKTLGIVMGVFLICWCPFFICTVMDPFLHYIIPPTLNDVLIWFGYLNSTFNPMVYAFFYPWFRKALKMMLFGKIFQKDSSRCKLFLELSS
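test system = CHO RD-HGA16 cells carrying human TAAR1 plus Gα16 | schedule = 17-24 h seeding, 75 min 37 °C dye, 30 min RT | compound dosing = 3 µM single concentration | control set = DMSO and PEA EC100 | replicates = n 1 | signal = Fluo-8 fluorescence, 5 s baseline then 140 s kinetic read | measure = percent activation vs PEA EC100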
OX1R antag-1 = human HCRTR1 antagonism | O43613 | CHO/OX1R cells, Fluo-8 calcium fluorescence, orexin A | inhibition, % at 5 µM | actives 0.43% (n = 330,000);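 active = inhibition above its plate's threshold, mean inhibition of all tested compounds on the plate plus 3 SD, cut at about 37% in these data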
OX1R antag-2 = OX1R (human) antagonism; O43613; OX1R-expressing cells, FRET antagonist read-out; inhibition, % at 6.6 µM; actives 1.8% (n = 330,000); in the data active = inhibition mostly above about 38%, no sharp cut-off; inactive = mostly below about 40%
GPR7 antag = antagonists of human GPR7 (neuropeptides B/W receptor 1); P48145; GPR7-expressing cells, fluorescence antagonist assay; inhibition, % at 4.4 µM; actives 1.1% (n = 290,000); AID 1861; in the data active = inhibition above about 16%, passing the limit was not always enough;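 note: cells stimulated with the agonist NPW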
CHO parental Ca = signal in parental CHO cells, OX1R antagonist counter-screen. parental CHO-K1, ATP-induced calcium, Fluo-8 fluorescence. inhibition, % at 5.6 µM. actives 0.63% (n = 330,000);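 active = inhibition above that plate's mean sample inhibition plus 3 SD, cut at about 26% in these data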
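Test system: parental CHO cells; detection: calcium-sensitive Fluo-8 fluorescence; evaluation: percent inhibition of calcium signal; also added: ATP as calcium-mobilizing challenge; repeats: one well per compound; control set: ATP-challenged DMSO wells low, unchallenged DMSO wells high; compound: single nominal dose of 5.6 µM per compound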
TAAR1 antag = antagonists of human TAAR1; Q96RJ0; CHO RD-HGA16 TAAR1, Fluo-8 calcium fluorescence, antagonist; inhibition, % at 3 µM; actives 1.5% (n = 360,000);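 active = inhibition above a per-plate cutoff, the mean inhibition of test compounds on that plate plus 3 SD, cut at about 49% in these data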
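Test system – hTAAR1-expressing CHO RD-HGA16 cells, Gα16-coupled · Also added – β-PEA at EC80 concentration, post-compound challenge · Compound – 3 µM, single point · Incubation – dye loading 75 min at 37 °C, then 30 min room temperature · Measured by – Fluo-8 intracellular calcium dye fluorescence, real-time kinetic reads · Benchmarks – vehicle and agonist controls · Replicates – singlicate, one well per test compound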
OX1R Ca confirm = OX1R (human) antagonism, confirmed; shares compounds with OX1R antag-1; CHO/OX1R cells, orexin A calcium Fluo-8 fluorescence; inhibition, % at 5 µM; actives 38% (n = 1,100); AID 492963; in the data active = inhibition above about 29%
CHO Ca counter = counter-screen: parental CHO calcium response change, triplicate | AID 492965 | actives 9.3% (n = 1,100) | inhibition, % at 5.6 µM | parental CHO-K1, ATP-induced calcium, Fluo-8 fluorescence | shares compounds with OX1R antag-1;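 active = inhibition above a per-plate limit, the mean inhibition of that plate's test compounds plus 3 SD, cut at about 25% in these data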
Large screens that a line does not name were inactive (follow-up assays come after a bar, where shown). An excerpt weighted towards active compounds, which were near 4.5% of everything screened.

CN(C)CCCNc1cc(C(C)(C)C)nc2c(-c3ccc(Cl)cc3)cnn12	none | OX1R Ca confirm inactive | CHO Ca counter inactive
Cc1cccc(NC(=O)Cc2nc(-c3c[nH]c(C(=O)N4CCCC4)c3)cs2)c1	none (no result: OX1R antag-1, OX1R antag-2, GPR7 antag, CHO parental Ca)
O=C(CCC1CCCCC1)Nc1cccnc1	none
CCC(CO)Nc1ncc([N+](=O)[O-])cc1C#N (stereo unspecified)	none
O=C(COc1ccc(Cl)cc1)NCC(=O)N1CCC2(CC1)NCCc1[nH]cnc12	none
CCN(CC(=O)Nc1c(F)cccc1F)C(=O)CCc1nc2ccccc2c(=O)[nH]1	none (no result: GPR7 antag)
COc1ccc(C[C@H]2CN3C(=NC[C@H]3Cc3ccccc3)N2CCNC(=O)c2ccc(C)c(Br)c2)cc1	none (no result: TAAR1 ag, GPR7 antag, TAAR1 antag) | OX1R Ca confirm 32 | CHO Ca counter inactive
COc1cc(/C=N/NC(N)=O)ccc1OCC(=O)Nc1cc(C)c(C)cc1Br	none
CCNC(=O)C12CCC(C)(C(=O)O1)C2(C)C (stereo unspecified)	none | OX1R Ca confirm inactive | CHO Ca counter inactive
COC(=O)c1cc2c(c3c4cc(F)ccc4n(S(=O)(=O)c4cccc(C)c4)c13)C(=O)N(Cc1ccco1)C2	none (no result: OX1R antag-1, OX1R antag-2, GPR7 antag, CHO parental Ca)
CN(Cc1c(C(=O)N/N=C/c2cccc(Cl)c2)nnn1-c1nonc1N)c1ccccc1	none | OX1R Ca confirm inactive | CHO Ca counter inactive
CCOC(=O)N/N=C/c1ccccc1F	none
CC(=O)N=c1cccc(NC(C)=O)n1O	OX1R antag-1 86 | OX1R Ca confirm inactive | CHO Ca counter inactive
CCOc1ccc2nc(SCCNS(=O)(=O)c3ccccc3)sc2c1	OX1R antag-1 50, TAAR1 antag 60 | OX1R Ca confirm inactive | CHO Ca counter inactive
COC(=O)[C@H](CC(C)C)NC(=O)NC1CCCc2ccccc21 (stereo partly specified)	none | OX1R Ca confirm inactive | CHO Ca counter inactive
Cc1ccc(N=Cc2sc(O)c3ccccc23)cc1	none | OX1R Ca confirm inactive | CHO Ca counter inactive
COc1ccc(/C=c2\sc3nc(-c4ccccc4OC)nn3c2=O)c(OC)c1	OX1R antag-1 43 | OX1R Ca confirm 90 | CHO Ca counter inactive
Cn1c(SCC(=O)NCc2ccc3c(c2)OCO3)nnc1-c1cccs1	none
Nc1nc(SCC(=O)c2ccc(Oc3ccccc3)cc2)n[nH]1	none
CCc1c(C)sc(NC(=S)Nc2nc(C)cc(C)n2)c1C(=O)OC	none | OX1R Ca confirm 45 | CHO Ca counter inactive
CCNC(=O)OC[C@H]1O[C@H](C#Cc2ccc(C(C)(C)C)cc2)C=C[C@H]1OC(C)=O	none (no result: OX1R antag-1, OX1R antag-2, GPR7 antag, CHO parental Ca)
CC(C)NC(=O)C1CCN(C2CCN(CC3CC=CCC3)CC2)CC1 (stereo unspecified)	OX1R antag-1 76 | OX1R Ca confirm inactive | CHO Ca counter inactive
O=C(Nc1ccc(Cl)cn1)c1ccccc1[N+](=O)[O-]	none
Cc1c(Nc2cc(N3CCOCC3)c3nonc3c2[N+](=O)[O-])c(=O)n(-c2ccccc2)n1C	none (no result: TAAR1 ag, TAAR1 antag)
CC1=C(C(=O)Nc2cc(C(=O)N3CCC(C)CC3)ccc2C)SCCO1	none
COc1cc(Cn2c(N)c(C#N)c3nc4ccccc4nc32)cc(OC)c1	none | OX1R Ca confirm 33 | CHO Ca counter inactive
COc1ccccc1NC(=O)c1ccc(NC(=O)c2ccco2)cc1	none
CCOC(=O)c1cc(-c2ccccc2C)n(CC2CC(c3ccc(OC)cc3)=NO2)n1 (stereo unspecified)	none (no result: GPR7 antag)
CN(C)S(=O)(=O)c1ccc(-c2csc(N/N=C/c3ccco3)n2)cc1	TAAR1 antag 79 | OX1R Ca confirm 70 | CHO Ca counter inactive
O=[N+]([O-])c1ccc2nonc2c1Nc1cccc(F)c1	none
Cc1ccc(SCCNC(=S)Nc2ccc(C)c(C)c2)cc1	none
N#Cc1ccc(-c2cccnc2)nc1SCC(=O)c1ccccc1	OX1R antag-1 53 | OX1R Ca confirm inactive | CHO Ca counter inactive
O=C(NC(Cc1c[nH]c2ccccc12)C(=O)Nc1ccc(F)cc1)c1cccs1 (stereo unspecified)	none

High-throughput results as filed in PubChem BioAssay.
